Data taken from ChEMBL document CHEMBL1275259, “In vitro antituberculosis activities of ACH-702, a novel isothiazoloquinolone, against quinolone-susceptible and quinolone-resistant isolates” (Antimicrob Agents Chemother, 2010).
In brackets after ≈: the same amount, converted by molar mass.

Assays:
[1] = system: Mycobacterium tuberculosis; assay: Antimicrobial activity against pansusceptible Mycobacterium tuberculosis isolate 3; assay type: functional
Method in brief: (§1)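 Broth microdilution MIC in modified 7H10 broth (pH 6.6). Drugs dissolved in DMSO at 1 mg/ml, then serially diluted. Isolates grown 5 to 10 days at 37°C on a rotary shaker, diluted to 100 Klett units and frozen. Final inoculum about 6 × 10^4 CFU/ml (range 1.2 × 10^4 to 2.6 × 10^5). Duplicate wells, sealed, read after about 21 days at 37°C in ambient air.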

[2] = system: Mycobacterium tuberculosis; assay: Antimicrobial activity against pansusceptible Mycobacterium tuberculosis isolate 1; assay type: functional; method in brief: as §1
[3] = system: Mycobacterium tuberculosis; assay: Antimicrobial activity against pansusceptible Mycobacterium tuberculosis isolate 6; assay type: functional; method in brief: as §1
[4] = system: Mycobacterium tuberculosis; assay: Antimicrobial activity against pansusceptible Mycobacterium tuberculosis isolate 2; assay type: functional; method in brief: as §1
[5] = system: Mycobacterium tuberculosis; assay: Antimicrobial activity against pansusceptible Mycobacterium tuberculosis isolate 7; assay type: functional; method in brief: as §1
DNA gyrase subunit A = DNA gyrase subunit A (Mycobacterium tuberculosis, UniProt P9WG47); assay: Inhibition of DNA supercoiling activity of wild type Mycobacterium tuberculosis DNA gyrase A
Chain of DNA gyrase subunit A (P9WG47 whole entry): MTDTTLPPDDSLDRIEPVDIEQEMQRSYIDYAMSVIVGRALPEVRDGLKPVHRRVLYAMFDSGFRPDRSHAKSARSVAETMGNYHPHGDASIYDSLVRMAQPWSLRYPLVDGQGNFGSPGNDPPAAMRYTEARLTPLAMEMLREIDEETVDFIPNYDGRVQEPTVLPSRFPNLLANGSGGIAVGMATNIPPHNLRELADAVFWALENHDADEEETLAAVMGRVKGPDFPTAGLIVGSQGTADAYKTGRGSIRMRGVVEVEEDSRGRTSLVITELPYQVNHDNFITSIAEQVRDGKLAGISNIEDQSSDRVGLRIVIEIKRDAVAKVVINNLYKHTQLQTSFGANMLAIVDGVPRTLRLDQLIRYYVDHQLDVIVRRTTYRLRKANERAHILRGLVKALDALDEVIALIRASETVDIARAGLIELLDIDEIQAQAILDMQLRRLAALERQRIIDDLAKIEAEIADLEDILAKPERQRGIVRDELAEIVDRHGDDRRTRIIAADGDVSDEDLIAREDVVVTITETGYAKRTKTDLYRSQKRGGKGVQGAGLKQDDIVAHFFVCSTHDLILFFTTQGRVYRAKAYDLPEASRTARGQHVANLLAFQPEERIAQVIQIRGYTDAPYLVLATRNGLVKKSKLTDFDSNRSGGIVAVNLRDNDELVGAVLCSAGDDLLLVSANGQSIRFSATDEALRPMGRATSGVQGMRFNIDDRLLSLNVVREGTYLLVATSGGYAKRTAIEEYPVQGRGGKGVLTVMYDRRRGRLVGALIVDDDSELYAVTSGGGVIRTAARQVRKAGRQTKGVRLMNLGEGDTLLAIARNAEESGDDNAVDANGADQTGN
Method in brief: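 Gyrase reconstituted from wild-type GyrA plus wild-type GyrB at a 2:3 molar ratio. Supercoiling assay follows ATP-dependent conversion of relaxed pBR322 DNA to the supercoiled form. Supercoiled product quantified by ethidium bromide fluorescence after agarose gel electrophoresis.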

[6] = system: Mycobacterium tuberculosis; assay: Antimicrobial activity against pansusceptible Mycobacterium tuberculosis isolate 5; assay type: functional; method in brief: as §1
[7] = system: Mycobacterium tuberculosis; assay: Antimicrobial activity against Mycobacterium tuberculosis isolate 13 isolated from Beijing; assay type: functional; method in brief: as §1
[8] = system: Mycobacterium tuberculosis; assay: Antimicrobial activity against pansusceptible Mycobacterium tuberculosis isolate 14; assay type: functional; method in brief: as §1
[9] = system: Mycobacterium tuberculosis; assay: Antimicrobial activity against pansusceptible Mycobacterium tuberculosis isolate 4; assay type: functional; method in brief: as §1

Structure (SMILES) | MIC [1] [µg/mL] | MIC [2] [µg/mL] | MIC [3] [µg/mL] | MIC [4] [µg/mL] | MIC [5] [µg/mL] | IC50 (DNA gyrase subunit A) [µM] | MIC [6] [µg/mL] | MIC [7] [µg/mL] | MIC [8] [µg/mL] | MIC [9] [µg/mL]
COc1c(N2CC[C@@H](C(C)(C)N)C2)c(F)cc2c(=O)c3c(=O)[nH]sc3n(C3CC3)c12 | 0.06 (≈ 0.139 µM) | 0.06 (≈ 0.139 µM) | 0.03 (≈ 0.0694 µM) | 0.03 (≈ 0.0694 µM) | 0.06 (≈ 0.139 µM) | 2.9 | 0.06 (≈ 0.139 µM) | 0.06 (≈ 0.139 µM) | 0.06 (≈ 0.139 µM) | 0.06 (≈ 0.139 µM)
NNC(=O)c1ccncc1 [ISONIAZID] | 0.06 (≈ 0.438 µM) | 0.03 (≈ 0.219 µM) | 0.06 (≈ 0.438 µM) | 0.06 (≈ 0.438 µM) | 0.06 (≈ 0.438 µM) |  | 0.125 (≈ 0.911 µM) | 0.125 (≈ 0.911 µM) | 0.06 (≈ 0.438 µM) | 0.06 (≈ 0.438 µM)
COc1c(N2C[C@@H]3CCCN[C@@H]3C2)c(F)cc2c(=O)c(C(=O)O)cn(C3CC3)c12 [MOXIFLOXACIN] | 0.03 (≈ 0.0747 µM) | 0.03 (≈ 0.0747 µM) | 0.03 (≈ 0.0747 µM) | 0.03 (≈ 0.0747 µM) | 0.06 (≈ 0.149 µM) |  | 0.06 (≈ 0.149 µM) | 0.03 (≈ 0.0747 µM) | 0.03 (≈ 0.0747 µM) | 0.06 (≈ 0.149 µM)
COc1c(N2CCNC(C)C2)c(F)cc2c(=O)c(C(=O)O)cn(C3CC3)c12 (centres undefined) [GATIFLOXACIN] |  |  |  |  |  | 9.4 |  |  |  | 
CO[C@H]1/C=C/O[C@@]2(C)Oc3c(C)c(O)c4c(O)c(c(/C=N/N5CCN(C)CC5)c(O)c4c3C2=O)NC(=O)/C(C)=C\C=C\[C@H](C)[C@H](O)[C@@H](C)[C@@H](O)[C@@H](C)[C@H](OC(C)=O)[C@@H]1C [RIFAMPIN] | 0.004 (≈ 0.00486 µM) | 0.004 (≈ 0.00486 µM) | 0.008 (≈ 0.00972 µM) | ≤ 0.001 | 0.004 (≈ 0.00486 µM) |  | 0.015 (≈ 0.0182 µM) | 0.002 (≈ 0.00243 µM) | 0.002 (≈ 0.00243 µM) | 0.008 (≈ 0.00972 µM)
C[C@H]1COc2c(N3CCN(C)CC3)c(F)cc3c(=O)c(C(=O)O)cn1c23 [LEVOFLOXACIN] |  |  |  |  |  | 52 |  |  |  | 
